Laboratory results taken from PubChem BioAssay.
Active and inactive are the calls of the source.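 How the source made its calls, unless noted: active means fluorescence slope higher than the sample average by over 3 SD (cut at about -0.22 in these data, passing the limit was not always enough); inactive means the rest.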

How the values were obtained:
[1] = inhibitors of TNFa-induced NFkB p65 translocation, primary screen, imaging, HUVEC, MLSMR starter and 10KST1 sets (AID 438;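 active means inhibition above 20% together with a positive visual image hit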;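 further: compound added about 3h40 before a 20 min TNFalpha stimulation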;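 on inhibition: signal is the nuclear over cytoplasmic p65 intensity ratio per well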); details: HUVEC TNFa-induced p65 nuclear translocation; cell count: measured here: nuclei count (cytotoxicity indicator), at 2.08 µM; inhibition: at 2 µM, stronger effect = higher value, 0% TNFa-plus-vehicle, 100% no-TNFa wells
[2] = endothelial E-selectin expression blockers – imaging, HUVEC, immunofluorescence, MLSMR starter and 10KST1 sets, primary screen (AID 487;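 active means visually confirmed hit in the image check and inhibition above 20%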;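 on inhibition: signal is fraction of cell area covered by stained E-selectin grains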;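 on nuclei count: 100% = median nuclei count of all wells on the same plate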); details: HUVEC TNFalpha-induced E-selectin immunofluorescence imaging, at 2 µM; inhibition: stronger effect = higher value; nuclei count: measured here: cell number, toxicity
[3] = Primary imaging screen for DUSP6 inhibitors that restore phospho-Erk in transfected HeLa cells, chemical complementation (AID 609;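 active means compounds giving at least 50% inhibition in the cell-based MKP-3 phosphatase rescue imaging test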;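 on inhibition: phospho-Erk level distribution per well compared with pooled transfected vehicle control wells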); details: HeLa MKP-3 transfected, phospho-Erk imaging KS statistic, at 10 µM, cells stimulated with TPA for 15 min
[4] = target: Dual specificity protein phosphatase 6 (Homo sapiens) (UniProt Q16828); assay: as above; details: HeLa MKP-3 transfected, phospho-Erk imaging KS statistic; at 10 µM; stronger effect = higher value; cells stimulated with TPA for 15 min
[5] = target: Voltage-gated potassium channel subunit beta-2 (Rattus norvegicus) (UniProt P62483); assay: inhibitors of rat Kvbeta2 reductase activity – biochemical, NADPH fluorescence, primary screen (AID 622); details: recombinant KvBeta, 4-cyanobenzaldehyde reduction, at 10 µM, stronger effect = higher value;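 further: slope of raw intensity against log time taken from 70 to 1610 s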
[6] = target: Voltage-gated potassium channel subunit beta-2 (Rattus norvegicus) (UniProt P62483); assay: enhancers of rat Kvbeta2 NADPH turnover – biochemical, NADPH fluorescence, primary screen (AID 623;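 active means NADPH fluorescence slope more negative than the mean of all samples by about 3 SD, 99.7% confidence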;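 further: fluorescence intensity change per second fitted from 20 to 320 s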); details: Recombinant KvBeta, NADPH fluorescence decrease slope, 10 min; at 10 µM; stronger effect = lower value
[7] = target: Muscarinic acetylcholine receptor M4 (Homo sapiens) (UniProt P08173); assay: M4-linked GIRK flux change, two-sided – cell-based, HEK293 M4/GIRK, thallium flux, BTC-AM, M4 allosteric agonist project, primary screen (AID 625;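 active means fluorescence slope after compound addition differing from the mean of all tested samples at 99.7% confidence, mostly higher but some lower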;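 further: thallium influx through GIRK channels coupled to M4 in HEK293 cells with BTC-AM dye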); details: at 10 µM, actives lie on both sides
How it was run: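 Material: HEK293 cells with M4 receptor and GIRK channels; Times: cells overnight at 37 °C, BTC-AM loading 1 h, reads 2 min total; Technique: kinetic BTC-AM fluorescence sampled at 1 Hz, 10 s pre-addition baseline; Read-out basis: slope over 15–24 s of trace normalized to starting intensity; Controls: carbachol positive, DMSO negative.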

[8] = inhibitors of larval lipid processing in zebrafish, primary screen, whole organism, PED6 fluorescence, gall bladder and intestine (AID 686;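 active means a full or partial loss of lipid-probe fluorescence in the fish gall bladder, intestine or both, judged by eye; inactive means no fluorescence loss, or compound toxic to the fish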;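 further: larvae 5 to 7 days old with five fish per well; signal comes from phospholipase A2 cleavage of quenched PED6 carried via bile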); details: Zebrafish larvae PED6 lipid processing, fluorescence scoring; screened at 20 µM (by protocol)
How it was run: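 Incubation: overnight exposure of larvae to compound plus PED6 / Test system: live zebrafish larvae aged 5-7 days, whole organism / Amount: 5 larvae per well / Read-out basis: visual per-well fluorescence inhibition score / Signal: visual fluorescence microscopy scoring of gall bladder, gut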

[9] = loss of swimming-algae plug formation – whole organism, Chlamydomonas reinhardtii, WT vs cilia-less mutant, absorbance, 96-well, primary screen (AID 463189;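 active means inhibition at or above 50% relative to wild type and mutant plate controls; inactive means inhibition below 50%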;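 further: 0% = wild type cc124 cells in DMSO and 100% = ciliumless bld1 mutant cells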); details: Chlamydomonas reinhardtii gravitaxis, OD600 absorbance, 2 days; at 10 µM; stronger effect = higher value
[10] = measured here: cell density z-score
[11] = measured here: nuclear c-Myc green intensity z-score
[12] = measured here: nuclear pErk red intensity z-score, stronger effect = higher value

Voltage-gated potassium channel subunit beta-2 (Rattus norvegicus), sequence (P62483 whole entry, looked up): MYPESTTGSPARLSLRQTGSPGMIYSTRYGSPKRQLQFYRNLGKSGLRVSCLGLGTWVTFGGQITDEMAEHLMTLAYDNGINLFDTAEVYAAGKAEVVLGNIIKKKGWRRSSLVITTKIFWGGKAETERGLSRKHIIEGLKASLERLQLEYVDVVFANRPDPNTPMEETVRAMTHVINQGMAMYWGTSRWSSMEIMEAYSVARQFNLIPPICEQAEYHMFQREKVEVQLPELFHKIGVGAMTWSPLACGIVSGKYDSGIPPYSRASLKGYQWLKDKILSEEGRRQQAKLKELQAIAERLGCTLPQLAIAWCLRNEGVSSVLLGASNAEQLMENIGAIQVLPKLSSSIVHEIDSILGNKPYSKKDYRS
Muscarinic acetylcholine receptor M4 (Homo sapiens), sequence (P08173 whole entry, looked up): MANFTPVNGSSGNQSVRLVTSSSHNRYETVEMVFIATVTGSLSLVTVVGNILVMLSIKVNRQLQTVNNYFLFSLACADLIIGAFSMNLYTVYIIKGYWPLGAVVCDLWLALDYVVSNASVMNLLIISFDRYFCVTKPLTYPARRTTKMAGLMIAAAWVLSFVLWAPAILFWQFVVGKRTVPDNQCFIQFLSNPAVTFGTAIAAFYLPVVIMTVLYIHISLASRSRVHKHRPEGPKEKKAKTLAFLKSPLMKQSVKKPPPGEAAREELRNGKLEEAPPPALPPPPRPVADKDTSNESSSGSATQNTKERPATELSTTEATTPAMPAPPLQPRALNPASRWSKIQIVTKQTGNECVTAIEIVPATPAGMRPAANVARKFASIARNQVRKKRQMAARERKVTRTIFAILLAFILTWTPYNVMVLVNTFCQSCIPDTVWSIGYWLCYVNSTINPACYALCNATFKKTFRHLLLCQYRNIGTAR
Dual specificity protein phosphatase 6 (Homo sapiens), sequence (Q16828 whole entry, looked up): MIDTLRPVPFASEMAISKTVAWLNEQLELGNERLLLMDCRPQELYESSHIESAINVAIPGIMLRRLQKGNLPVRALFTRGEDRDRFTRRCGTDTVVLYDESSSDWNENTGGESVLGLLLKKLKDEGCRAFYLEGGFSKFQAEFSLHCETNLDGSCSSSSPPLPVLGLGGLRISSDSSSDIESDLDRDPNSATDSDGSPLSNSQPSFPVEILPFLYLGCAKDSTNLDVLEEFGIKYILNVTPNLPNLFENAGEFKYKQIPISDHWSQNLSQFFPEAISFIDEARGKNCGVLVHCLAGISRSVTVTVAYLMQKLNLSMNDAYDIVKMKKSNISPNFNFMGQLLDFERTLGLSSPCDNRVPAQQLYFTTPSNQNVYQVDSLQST

Row | Compound | cell count [1] | inhibition [1] | inhibition [2] | nuclei count [2] | z-score [3, 10] | z-score [3, 11] | z-score [3, 12] | inhibition [4] | fluorescence slope [5] | NADPH fluorescence slope [6] | fluorescence slope [7] | outcome [8] | inhibition [9]
1 | COc1ccc(C(O)C(CN2CCOCC2)c2ccccc2)cc1 (stereo not given) | 393 | -2.8% (inactive) | -22.6% (inactive) | 144% | -0.497 | -1.2 | 2.05 | -2.59% (inactive) | -0.44 (inactive) | -0.00013 (inactive) | 0.00559 (inactive) | inactive | -3.86% (inactive)
2 | CCOC(=O)C1CCN(c2nc3ccccc3nc2C(C#N)C(=O)OC(C)COC)CC1 (stereo not given) | 633 | -11.6% (inactive) | -4.7% (inactive) | 160% | 0.378 | -0.378 | -0.33 | -5.81% (inactive) | -0.488 (inactive) | -8.1e-05 (inactive) | 0.00472 (inactive) | inactive | 6.91% (inactive)
3 | CC(C)Cc1nc(N2CCOCC2)c(C#N)c2c1COC(C)(C)C2 | 584 | -7% (inactive) | -84.6% (inactive) | 146% | -0.646 | 0.861 | 0.329 | -2.09% (inactive) | -0.405 (inactive) | -3.3e-05 (inactive) | 0.00418 (inactive) | inactive | 3.97% (inactive)
4 | N#Cc1cccc(-n2c(-c3ccccc3)nnc2-c2ccccc2)c1C#N | 587 | -2.7% (inactive) | -7.1% (inactive) | 99.3% | -3.17 | 1.25 | 1.22 | -7.86% (inactive) | -0.508 (inactive) | -6.3e-05 (inactive) | 0.00624 (inactive) | inactive | 6.01% (inactive)
5 | Cc1nn(CCO)c2c1C(=O)CCC2 | 514 | -5.8% (inactive) | -16.6% (inactive) | 166% | 1.33 | -0.18 | -0.238 | 5.95% (inactive) | -0.382 (inactive) | -2.1e-05 (inactive) | 0.00488 (inactive) | inactive | -6.32% (inactive)
6 | Cc1nnc(N2CCCCC2)c2ccccc12 | 511 | -5.6% (inactive) | 59.4% (inactive) | 87% | -2.8 | 0.768 | 0.176 | 18.4% (inactive) | -0.507 (inactive) | -9.4e-06 (inactive) | 0.0054 (inactive) | inactive | 47.9% (inactive)
7 | Cc1cc(C)n(S(=O)(=O)/C=C/c2ccccc2)n1 | 395 | -10.4% (inactive) | -329% (inactive) | 150% | 8.45e-06 | -0.53 | 0.596 | -10.6% (inactive) | -0.475 (inactive) | -0.000103 (inactive) | 0.00397 (inactive) | inactive | 25.5% (inactive)
8 | Cc1cc(=O)oc2ccc(OCC(=O)N3CCc4ccccc43)cc12 | 630 | -1.2% (inactive) | -32.9% (inactive) | 180% | -1.93 | 0.803 | 1.57 | -2.29% (inactive) | -0.478 (inactive) | -7.1e-05 (inactive) | 0.00705 (inactive) | inactive | 1.65% (inactive)
9 | Cn1c(=O)c2c(nc(NCc3ccco3)n2CCc2ccccc2)n(C)c1=O | 605 | 6% (inactive) | -74.4% (inactive) | 121% | -0.322 | -0.952 | 1.19 | 1.98% (inactive) | -0.524 (inactive) | -6e-05 (inactive) | 0.00721 (inactive) | inactive | 33.1% (inactive)
10 | COc1ccc(N2CC(=O)N(c3ccc(OC)c(OC)c3)CC2=O)cc1OC | 400 | -5.7% (inactive) | -94.2% (inactive) | 142% | -0.173 | -2.28 | 1.66 | 3.42% (inactive) | -0.477 (inactive) | -5.2e-05 (inactive) | 0.00438 (inactive) | inactive | 18.5% (inactive)
11 | N#C/C(C(=O)N1CCCCC1)=C1\Nc2ccccc2S1 | 649 | 6.4% (inactive) | -0.9% (inactive) | 117% | -0.0253 | -0.323 | -0.359 | 1.63% (inactive) | -0.457 (inactive) | -6.2e-05 (inactive) | 0.00412 (inactive) | inactive | 15.7% (inactive)
12 | COC(=O)CSc1nc(-c2cccs2)ccc1C#N | 646 | 1.5% (inactive) | -18.4% (inactive) | 154% | 0.598 | -1.62 | -0.658 | 2.92% (inactive) | -0.456 (inactive) | -4.2e-05 (inactive) | 0.00605 (inactive) | inactive | -2.12% (inactive)
13 | COc1cc(Cn2ccnc2)c(OC)cc1Cn1ccnc1 | 588 | 0.1% (inactive) | -64% (inactive) | 154% | 0.988 | 1.55 | 0.136 | 1.63% (inactive) | -0.422 (inactive) | -0.000118 (inactive) | 0.0052 (inactive) | inactive | 10.7% (inactive)
14 | CN1C(=O)NC(c2ccccc2)C2=C1CN(Cc1ccccc1)C2=O (stereo not given) | 400 | -7.1% (inactive) | -56.6% (inactive) | 139% | 0.502 | -1.59 | 1.04 | -2.59% (inactive) | -0.501 (inactive) | -0.000103 (inactive) | 0.00419 (inactive) | inactive | 23.3% (inactive)
15 | N#Cc1nc(-c2cccs2)oc1NCc1ccc2c(c1)OCO2 | 624 | -4.4% (inactive) | -132% (inactive) | 157% | -0.376 | -0.933 | 0.595 | 7.83% (inactive) | -0.404 (inactive) | -1.3e-05 (inactive) | 0.00406 (inactive) | inactive | 30.7% (inactive)
16 | Nc1nc2n(n1)C(c1cccs1)CC(c1ccc(F)cc1)N2 (stereo not given) | 385 | 5.4% (inactive) | -40.7% (inactive) | 141% | 0.349 | 0.295 | -0.128 | 5.65% (inactive) | -0.436 (inactive) | -0.000111 (inactive) | 0.00473 (inactive) | inactive | 0.994% (inactive)
17 | CSc1nc2sc3c(c2c2nnnn12)CCCC3 | 506 | -14.9% (inactive) | -77.3% (inactive) | 118% | 0.676 | -0.0981 | -1.25 | -5.81% (inactive) | -0.455 (inactive) | -7.9e-06 (inactive) | 0.00421 (inactive) | inactive | 31% (inactive)
18 | C=C(C)CN(CC)CCC(=O)Nc1ccc(OC)cc1OC | 486 | -7.5% (inactive) | -273% (inactive) | 172% | -0.562 | 0.149 | 0.762 | -7.28% (inactive) | -0.424 (inactive) | -3.9e-05 (inactive) | 0.0048 (inactive) | inactive | 11.3% (inactive)
19 | CCC(=O)Nc1cccc(-c2nnc(SCC(=O)NCc3ccco3)n2C)c1 | 615 | -0.2% (inactive) | 47.2% (inactive) | 92.3% | 1.47 | -0.507 | -1.13 | 18.4% (inactive) | -0.51 (inactive) | -4e-05 (inactive) | 0.00589 (inactive) | inactive | -16.4% (inactive)
20 | Cn1c(NCc2cccnc2)nc2c1c(=O)n(Cc1ccccc1F)c(=O)n2C | 696 | 3% (inactive) | -201% (inactive) | 167% | 0.699 | -0.869 | 1.16 | 11.9% (inactive) | -0.51 (inactive) | -6e-05 (inactive) | 0.00566 (inactive) | inactive | 18.1% (inactive)
21 | COc1cccc(OC)c1C(=O)Nc1nc2ccc(S(C)(=O)=O)cc2s1 | 388 | -2.4% (inactive) | -8.7% (inactive) | 109% | 0.854 | 0.658 | -1.02 | 6.04% (inactive) | -0.409 (inactive) | -1e-05 (inactive) | 0.00408 (inactive) | inactive | 19.4% (inactive)
22 | CCOCCn1c(SCc2c(F)cccc2Cl)nc2c1c(=O)[nH]c(=O)n2C | 620 | 3.9% (inactive) | -40.4% (inactive) | 114% | -0.473 | 0.0694 | 0.197 | -9.53% (inactive) | -0.472 (inactive) | -4.5e-05 (inactive) | 0.00638 (inactive) | inactive | -4.7% (inactive)
23 | CCOC(=O)COn1c(=O)c(-c2ccc(OC)c(OC)c2)[n+]([O-])c2ccccc21 | 542 | -6% (inactive) | -40.6% (inactive) | 142% | 0.722 | -0.529 | 0.673 | -1.98% (inactive) | -0.33 (inactive) | -7.7e-06 (inactive) | 0.00588 (inactive) | inactive | 37.5% (inactive)
24 | COc1ccc(OC)c(C2C(C#N)=C(N)Oc3cc(C)n(Cc4ccccn4)c(=O)c32)c1 (stereo not given) | 736 | 3.4% (inactive) | -76% (inactive) | 167% | 0.84 | 0.709 | -0.214 | 13.2% (inactive) | -0.443 (inactive) | -7.4e-05 (inactive) | 0.0059 (inactive) | inactive | 11.4% (inactive)
25 | N#CC1=C(N)OC2=C(C(=O)CCC2)[C@]12C(=O)N(CC(N)=O)c1ccccc12 | 485 | -9.7% (inactive) | -41.1% (inactive) | 130% | -0.751 | 0.747 | -0.43 | -7.28% (inactive) | -0.431 (inactive) | -3e-05 (inactive) | 0.00487 (inactive) | inactive | -0.197% (inactive)
